Assay results: ChEMBL document CHEMBL1144360, “Phenazine 5,10-dioxide derivatives as hypoxic selective cytotoxins” (2005)
Values joined by “and” are separate entries in the source; they are usually repeats but may differ in a detail not shown here. Identical values can stand only once.

Key:
Format in all cases: functional, Cricetulus griseus
Cricetinae gen. sp. [1] = test: In vitro survival fraction of V79 cells after 2 hours upon treatment with compound under hypoxia at 20 uM; design: unit: %
Outline: (§1)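 Clonogenic assay on V79 suspension cultures gassed with air (aerobic) or nitrogen (hypoxia), exposed to compound for 2 h. Colony survival expressed as survival fraction relative to untreated control under the same gas condition. Assays run in duplicate with at least three repetitions; reported value is the mean of two separate experiments.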

Cricetinae gen. sp. [2] = test: In vitro survival fraction of V79 cells after 2 hours upon treatment with compound in air at 20 uM; design: unit: %; outline: as §1
Cricetinae gen. sp. [3] = test: In vitro survival fraction of V79 cells after 2 hours upon treatment with compound under hypoxia at 10 uM; design: unit: %; outline: as §1
Cricetinae gen. sp. [4] = test: In vitro survival fraction of V79 cells after 2 hours upon treatment with compound in air at 10 uM; design: unit: %; outline: as §1
Cricetinae gen. sp. [5] = test: In vitro survival fraction of V79 cells after 2 hours upon treatment with compound in air at 5 uM; outline: as §1
Cricetinae gen. sp. [6] = test: In vitro survival fraction of V79 cells after 2 hours upon treatment with compound under hypoxia at 5 uM; outline: as §1

SMILES | SF (Cricetinae gen. sp. [1]) | SF (Cricetinae gen. sp. [2]) | SF (Cricetinae gen. sp. [3]) | SF (Cricetinae gen. sp. [4]) | SF (Cricetinae gen. sp. [5]) | SF (Cricetinae gen. sp. [6])
Cc1ccc2nc3cc(N)ccc3[n+]([O-])c2c1 | 100 | 100 and 98 |  |  |  | 
Nc1ccc2nc3cc(Cl)ccc3nc2c1 | 100 | 0 |  |  |  | 
Nc1ccc2nc3cc(Br)ccc3nc2c1 | 0 | 0 |  |  |  | 
Nc1ccc2c(c1)[n+]([O-])c1ccc(Br)cc1[n+]2[O-] | 0 | 12 | 3 | 64 |  | 
[O-][n+]1c2ccc(Br)cc2[n+]([O-])c2ccc(O)cc21 | 0 | 80 |  |  |  | 
Nc1ccc2c(c1)[n+]([O-])c1ccccc1[n+]2[O-] | 0 | 2 | 19 | 64 |  | 
[O-][n+]1c2ccc(Cl)cc2[n+]([O-])c2ccc(O)cc21 | 100 | 100 |  |  |  | 
COc1ccc2c(c1)[n+]([O-])c1ccc(N)cc1[n+]2[O-] | 23 | 87 |  |  |  | 
Nc1ccc2c(c1)[n+]([O-])c1ccc(Cl)cc1[n+]2[O-] | 0 | 0 | 3 | 26 |  | 
Nc1ccc2nc3cc(C4OCCO4)ccc3nc2c1 | 100 | 100 |  |  |  | 
Cc1ccc2nc3cc(O)ccc3nc2c1 | 100 | 100 |  |  |  | 
[O-][n+]1c2ccccc2[n+]([O-])c2cc(O)ccc21 | 73 | 100 |  |  |  | 
Cc1ccc2c(c1)[n+]([O-])c1ccc(N)cc1[n+]2[O-] | 11 | 61 |  |  |  | 
[O-][n+]1c2ccc(C3OCCO3)cc2[n+]([O-])c2ccc(O)cc21 | 100 | 100 |  |  | 100 | 5
COc1ccc2c(c1)[n+]([O-])c1ccc(O)cc1[n+]2[O-] | 87 | 100 |  |  |  | 
Cc1ccc2c(c1)[n+]([O-])c1ccc(O)cc1[n+]2[O-] | 100 | 93 |  |  |  | 
Oc1ccc2nc3cc(Br)ccc3nc2c1 | 100 | 100 |  |  |  | 
O=Cc1ccc2nc3cc(O)ccc3nc2c1 | 100 | 98 |  |  |  | 
Nc1ccc2c(c1)[n+]([O-])c1ccc([N+](=O)[O-])cc1[n+]2[O-] | 2 | 1 | 65 | 58 |  | 
Cc1ccc2nc3cc(N)ccc3nc2c1 | 100 | 98 |  |  |  | 
Nc1ccc2c(c1)[n+]([O-])c1ccc(C3OCCO3)cc1[n+]2[O-] | 0 | 14 | 1 | 86 | 100 | 36
Oc1ccc2nc3cc(Cl)ccc3nc2c1 | 100 | 100 |  |  |  | 
